Reference: ChEMBL document CHEMBL3352168, “Potent, orally available, selective COX-2 inhibitors based on 2-imidazoline core” (Eur J Med Chem, 2014)
Blank lines part the entries; values can stand above or below the molecule they belong to.

Key:
[1] = biological target: T1, Prostaglandin G/H synthase 1 (Ovis aries) (UniProt P05979); assay: Inhibition of ovine COX1 using fluorometric substrate at 100 uM by fluorescent inhibitor screening assay
T1 sequence (whole entry): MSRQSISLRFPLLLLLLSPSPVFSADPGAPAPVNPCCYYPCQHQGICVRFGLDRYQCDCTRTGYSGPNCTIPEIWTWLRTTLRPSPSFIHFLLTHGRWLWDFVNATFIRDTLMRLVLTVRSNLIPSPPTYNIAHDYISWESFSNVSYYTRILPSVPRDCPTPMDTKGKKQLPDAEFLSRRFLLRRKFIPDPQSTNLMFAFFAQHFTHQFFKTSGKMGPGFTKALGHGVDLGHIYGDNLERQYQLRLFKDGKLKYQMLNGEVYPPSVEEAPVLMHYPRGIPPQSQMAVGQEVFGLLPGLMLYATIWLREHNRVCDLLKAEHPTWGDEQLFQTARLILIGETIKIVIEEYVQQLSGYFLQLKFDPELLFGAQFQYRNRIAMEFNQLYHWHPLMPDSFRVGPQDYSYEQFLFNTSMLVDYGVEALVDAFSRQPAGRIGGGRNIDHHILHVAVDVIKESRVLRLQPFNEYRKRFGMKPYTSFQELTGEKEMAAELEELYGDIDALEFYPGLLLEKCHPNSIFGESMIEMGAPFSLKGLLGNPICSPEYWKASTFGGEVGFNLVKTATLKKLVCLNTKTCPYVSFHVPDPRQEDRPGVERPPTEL

[2] = biological target: T2, Prostaglandin G/H synthase 2 (Homo sapiens, UniProt P35354); assay: Inhibition of human recombinant COX2 using fluorometric substrate by fluorescent inhibitor screening assay
T2 sequence (P35354 whole entry): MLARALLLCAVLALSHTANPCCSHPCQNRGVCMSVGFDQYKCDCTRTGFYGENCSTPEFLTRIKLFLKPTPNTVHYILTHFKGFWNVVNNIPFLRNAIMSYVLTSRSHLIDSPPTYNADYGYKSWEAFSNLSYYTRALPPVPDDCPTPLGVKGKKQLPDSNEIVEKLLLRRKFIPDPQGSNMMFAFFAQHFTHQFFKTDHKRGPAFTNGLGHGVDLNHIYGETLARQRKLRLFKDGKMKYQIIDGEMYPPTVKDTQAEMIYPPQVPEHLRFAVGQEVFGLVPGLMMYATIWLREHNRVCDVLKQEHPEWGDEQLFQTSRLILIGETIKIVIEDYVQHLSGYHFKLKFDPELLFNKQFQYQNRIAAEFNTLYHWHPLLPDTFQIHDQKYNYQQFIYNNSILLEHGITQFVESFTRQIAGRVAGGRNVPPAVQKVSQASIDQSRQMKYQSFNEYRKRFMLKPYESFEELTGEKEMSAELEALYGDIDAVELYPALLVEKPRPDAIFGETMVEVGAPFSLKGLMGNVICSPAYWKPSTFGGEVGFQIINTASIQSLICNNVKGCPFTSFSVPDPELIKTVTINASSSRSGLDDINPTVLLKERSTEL
Method in brief: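 Human recombinant COX-2 in 100 mM Tris-HCl pH 8.0 with heme and ADHP fluorometric substrate; inhibitor added at final […] (units as printed) from DMSO stocks; reaction started with arachidonic acid, 2 min at room temperature. Resorufin fluorescence read at ex 535/em 590 nm; % inhibition vs no-inhibitor activity; IC50 from concentration–inhibition curve, triplicate determinations.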

[3] = test system: Plasma; assay: Volume of distribution at steady state in C57Bl mouse plasma at 10 mg/kg, po; assay type: ADME, organism-based; parameters: dose 10 mg/kg, route oral; settings: in vivo
Method in brief: (§1)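 Male C57Bl mice, about 2 months old, 18.1–23.6 g, fasted overnight, dosed by oral gavage; 4 animals per group plus non-dosed control group; killed by cervical dislocation for blood and whole brain. Plasma precipitated with internal standard; brain homogenized in 67% methanol, centrifuged, spiked with internal standard; quantified by HPLC-MS against blank-brain calibration.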

[4] = test system: Plasma; assay: Cmax in C57Bl mouse plasma assessed as aromatization metabolite at 10 mg/kg, po; assay type: ADME, organism-based; parameters: dose 10 mg/kg, route oral; settings: in vivo
[5] = test system: Brain; assay: Cmax in C57Bl mouse brain assessed as aromatization metabolite at 10 mg/kg, po; assay type: ADME, organism-based; parameters: dose 10 mg/kg, route oral; settings: in vivo
[6] = test system: Brain; assay: AUC (0 to infinity) in C57Bl mouse brain assessed as aromatization metabolite at 10 mg/kg, po; assay type: ADME, organism-based; parameters: time infinity, dose 10 mg/kg, route oral; settings: in vivo
[7] = AUC (0 to 240 mins) in C57Bl mouse brain at 10 mg/kg, po; assay type: ADME, organism-based; parameters: time < 4 hr, dose 10 mg/kg, route oral; method in brief: as §1
[8] = Half life in C57Bl mouse brain at 10 mg/kg, po; assay type: ADME, organism-based; parameters: dose 10 mg/kg, route oral; method in brief: as §1
[9] = test system: Brain; assay: AUC (0 to 240 mins) in C57Bl mouse brain assessed as aromatization metabolite at 10 mg/kg, po; assay type: ADME, organism-based; parameters: time < 4 hr, dose 10 mg/kg, route oral; settings: in vivo, 4 h
[10] = AUC (0 to infinity) in C57Bl mouse plasma at 10 mg/kg, po; assay type: ADME, organism-based; parameters: time infinity, dose 10 mg/kg, route oral; method in brief: as §1
[11] = Tmax in C57Bl mouse plasma at 10 mg/kg, po; assay type: ADME, organism-based; parameters: dose 10 mg/kg, route oral; method in brief: as §1
[12] = test system: Brain; assay: Tmax in C57Bl mouse brain assessed as aromatization metabolite at 10 mg/kg, po; assay type: ADME, organism-based; parameters: dose 10 mg/kg, route oral; settings: in vivo
[13] = Cmax in C57Bl mouse brain at 10 mg/kg, po; assay type: ADME, organism-based; parameters: dose 10 mg/kg, route oral; method in brief: as §1
[14] = test system: Brain; assay: Half life in C57Bl mouse brain assessed as aromatization metabolite at 10 mg/kg, po; assay type: ADME, organism-based; parameters: dose 10 mg/kg, route oral; settings: in vivo
[15] = Cmax in C57Bl mouse plasma at 10 mg/kg, po; assay type: ADME, organism-based; parameters: dose 10 mg/kg, route oral; method in brief: as §1
[16] = AUC (0 to infinity) in C57Bl mouse brain at 10 mg/kg, po; assay type: ADME, organism-based; parameters: time infinity, dose 10 mg/kg, route oral; method in brief: as §1
[17] = Clearance in C57Bl mouse plasma at 10 mg/kg, po; assay type: ADME, organism-based; parameters: dose 10 mg/kg, route oral; method in brief: as §1
[18] = test system: Plasma; assay: Tmax in C57Bl mouse plasma assessed as aromatization metabolite at 10 mg/kg, po; assay type: ADME, organism-based; parameters: dose 10 mg/kg, route oral; settings: in vivo
[19] = AUC (0 to 240 mins) in C57Bl mouse plasma at 10 mg/kg, po; assay type: ADME, organism-based; parameters: time < 4 hr, dose 10 mg/kg, route oral; method in brief: as §1
[20] = test system: Plasma; assay: Drug metabolism in C57Bl mouse plasma at 10 mg/kg, po; assay type: ADME, organism-based; parameters: dose 10 mg/kg, route oral; settings: in vivo
[21] = test system: Brain; assay: Drug metabolism in C57Bl mouse brain at 10 mg/kg, po; assay type: ADME, organism-based; parameters: dose 10 mg/kg, route oral; settings: in vivo
[22] = test system: Plasma; assay: AUC (0 to 240 mins) in C57Bl mouse plasma assessed as aromatization metabolite at 10 mg/kg, po; assay type: ADME, organism-based; parameters: time < 4 hr, dose 10 mg/kg, route oral; settings: in vivo, 4 h
[23] = test system: Plasma; assay: AUC (0 to infinity) in C57Bl mouse plasma assessed as aromatization metabolite at 10 mg/kg, po; assay type: ADME, organism-based; parameters: dose 10 mg/kg, route oral, time infinity; settings: in vivo
[24] = test system: Plasma; assay: Half life in C57Bl mouse plasma assessed as aromatization metabolite at 10 mg/kg, po; assay type: ADME, organism-based; parameters: dose 10 mg/kg, route oral; settings: in vivo
[25] = test system: Mus musculus; assay: Antiinflammatory activity in mouse assessed as reduction in carrageenan-induced inflamed paw volume at 3.7 mg/kg, ip relative to untreated control; assay type: functional; settings: route intraperitoneal
[26] = Half life in C57Bl mouse plasma at 10 mg/kg, po; assay type: ADME, organism-based; parameters: dose 10 mg/kg, route oral; method in brief: as §1
[27] = Tmax in C57Bl mouse brain at 10 mg/kg, po; assay type: ADME, organism-based; parameters: dose 10 mg/kg, route oral; method in brief: as §1

SMILES: CC1CN(c2ccc(S(N)(=O)=O)cc2)C(c2ccc(Cl)cc2)=N1 (racemic)
inhibition [1]: 3.2%
IC50 [2]: > 10 µM

SMILES: CC1CN(c2ccc(S(N)(=O)=O)cc2)C(c2ccc(F)cc2)=N1 (racemic)
inhibition [1]: 5.5%
IC50 [2]: > 10 µM

SMILES: CS(=O)(=O)c1ccc(N2CCN=C2c2ccc(F)cc2)cc1
inhibition [1]: 12.6%
IC50 [2]: > 10 µM

SMILES: CC1CN(c2ccc(S(C)(=O)=O)cc2)C(c2ccc(Cl)cc2)=N1 (racemic)
inhibition [1]: -5.2%
IC50 [2]: > 10 µM

SMILES: Cc1cccc(C2=NCCN2c2ccc(S(C)(=O)=O)cc2)c1
inhibition [1]: 6%
IC50 [2]: > 10 µM

SMILES: COc1cc(C2=NCCN2c2ccc(S(C)(=O)=O)cc2)ccc1F
inhibition [1]: -4.3%
IC50 [2]: > 10 µM

SMILES: CS(=O)(=O)c1ccc(N2CCN=C2c2cccc(Cl)c2)cc1
inhibition [1]: 1.4%
IC50 [2]: 8.1 µM

SMILES: CS(=O)(=O)c1ccc(N2CCN=C2c2ccc(F)c(F)c2)cc1
inhibition [1]: 9.2%
IC50 [2]: > 10 µM

SMILES: COc1ccc(C2=NCCN2c2ccc(S(C)(=O)=O)cc2)cc1Cl
inhibition [1]: 1.2%
IC50 [2]: > 10 µM

Now those with a lower IC50 [2], led by results:

inhibition [1]: 1.9%
IC50 [2]: 2.1 µM
SMILES: CS(=O)(=O)c1ccc(N2CCN=C2c2ccc(Cl)c(Cl)c2)cc1

inhibition [1]: 3%
IC50 [2]: 6.2 µM
SMILES: COc1ccc(C2=NCCN2c2ccc(S(N)(=O)=O)cc2)cc1Cl

inhibition [1]: 3.2%
IC50 [2]: 7.1 µM
SMILES: CS(=O)(=O)c1ccc(N2CCN=C2c2ccc(Cl)cc2)cc1

inhibition [1]: 2.7%
IC50 [2]: 1.8 µM
SMILES: NS(=O)(=O)c1ccc(N2CCN=C2c2ccc(Cl)c(C(F)(F)F)c2)cc1

Vdss [3]: 1.22 L/kg
Cmax [4]: 735 ng/mL
inhibition [1]: 8.7%
Cmax [5]: 33 ng/mL
AUC [6]: 8533 ng·min/mL
AUC(0-t) at 4 h [7]: 491 ng·h/mL
half-life [8]: 0.967 h
AUC [9]: 5969 ng·min/mL
AUC(0-inf) [10]: 12700 ng·h/mL
Tmax [11]: 5 min
Tmax [12]: 2 h
Cmax [13]: 267 ng/mL
t1/2 [14]: 1.87 h
Cmax [15]: 6140 ng/mL
AUC(0-inf) [16]: 525 ng·h/mL
CL/F [17]: 13 mL/min/kg
Tmax [18]: 2 h
AUC(0-t) at 4 h [19]: 11700 ng·h/mL
Drug metabolism [20]: metabolite_detected
Drug metabolism [21]: metabolite_detected
AUC [22]: 145573 ng·min/mL
AUC [23]: 364739 ng·min/mL
t1/2 [24]: 4.65 h
IC50 [2]: 0.3 µM
half-life [26]: 1.08 h
Tmax [27]: 0.5 h
SMILES: NS(=O)(=O)c1ccc(N2CCN=C2c2ccc(Cl)c(Cl)c2)cc1
inhibition in vivo at 3.7 mg/kg [25]: 56%

inhibition [1]: 12.9%
IC50 [2]: 2.9 µM
SMILES: NS(=O)(=O)c1ccc(N2CCN=C2c2cccc(Br)c2)cc1
